Screening results from PubChem BioAssay.
TAAR1 ag: human TAAR1 agonism; CHO RD-HGA16 TAAR1, Fluo-8 calcium fluorescence; vehicle wells 0%, saturating PEA agonist 100%; activation, % at 3 µM; 360,000 tested, 0.99% active; AID 624467;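 active = activation above the mean activation of all test compounds in the run plus 3 SD, cut at about 38% in these data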
Target sequence (Q96RJ0 whole entry, looked up): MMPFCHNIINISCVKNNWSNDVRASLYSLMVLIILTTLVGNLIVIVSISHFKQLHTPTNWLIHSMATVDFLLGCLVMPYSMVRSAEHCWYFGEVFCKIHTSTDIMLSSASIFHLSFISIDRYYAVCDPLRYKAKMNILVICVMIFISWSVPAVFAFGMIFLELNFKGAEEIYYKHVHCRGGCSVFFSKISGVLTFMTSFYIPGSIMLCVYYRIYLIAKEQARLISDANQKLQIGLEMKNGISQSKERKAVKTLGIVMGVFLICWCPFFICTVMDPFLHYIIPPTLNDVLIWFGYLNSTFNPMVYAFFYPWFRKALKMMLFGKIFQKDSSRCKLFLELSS
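Benchmarks: low control DMSO, high control PEA (EC100); System: CHO RD-HGA16 cells carrying human TAAR1 plus Gα16; Detection: Fluo-8 fluorescence, 5 s baseline then 140 s kinetic read; Schedule: 17-24 h plating, Fluo-8 75 min 37 °C, 30 min RT; Read-out basis: % activation from peak over basal fluorescence ratio, DMSO-to-PEA scaled.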
M1 ag: human M1 muscarinic receptor agonism; 360,000 tested, 0.33% active; activation, % at 3 µM; AID 588814; CHO-K1 hM1, Fluo-8 calcium fluorescence, agonist mode; 0% DMSO, 100% acetylcholine EC100; P11229;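 active = activation above the run's mean compound activation plus 3 SD, cut at about 16% in these data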;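 also: peak over basal fluorescence ratio within a 140 s kinetic read after compound addition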
M1 antag: human CHRM1 antagonism; CHO-K1 hM1, Fluo-8 calcium fluorescence, ACh EC80 antagonist; inhibition, % at 3 µM; 360,000 tested, 1.3% active; AID 588852; P11229;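 active = percent inhibition above its own plate's cutoff, namely the mean of that plate's compound wells plus 3 SD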;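 also: peak over basal fluorescence ratio during 140 s after agonist addition; 0% = ACh EC80 plus DMSO and 100% = DMSO alone without agonist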
CHRM1 PAM: potentiates human M1 receptor response to acetylcholine; activation, % at 3 µM; 360,000 tested, 0.088% active; AID 588819; P11229; CHO-K1 hM1, Fluo-8 calcium fluorescence, ACh EC20; 0% = ACh EC20, 100% = maximal ACh; in the data active = activation above about 19%, passing the limit was not always enough
m5-HT2A agonist: mouse HTR2A agonism via beta-arrestin recruitment; activation, % at 7.6 µM; 360,000 tested, 0.66% active; CHO-K1 mHTR2A beta-arrestin complementation, luminescence; percent of 30 µM serotonin response; P35363;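 active = activation above a run cutoff, the mean activation of all tested compounds plus 3 SD, cut at about 14% in these data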;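 also: 0% = plate median of compound wells and 100% = 30 µM serotonin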
TAAR1 antag: human TAAR1 antagonism; CHO RD-HGA16 TAAR1, Fluo-8 calcium fluorescence, antagonist; inhibition, % at 3 µM; 360,000 tested, 1.5% active;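 active = inhibition above a per-plate cutoff, the mean inhibition of test compounds on that plate plus 3 SD, cut at about 49% in these data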;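 also: 0% = DMSO plus EC80 beta-PEA response and 100% = DMSO alone without agonist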
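Test system: hTAAR1-expressing CHO RD-HGA16 cells, Gα16-coupled; Probe or stimulus: EC80 β-phenethylamine stimulus; Compound dosing: single nominal final test compound concentration of 3 µM; Timing: 140 s kinetic read after compound, 140 s after agonist; Signal: Fluo-8 calcium-sensitive fluorescence; Measure: % inhibition of agonist calcium response; Controls: DMSO and EC80 PEA controls.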
The depositor's hits bear a star; / = no result shown. An excerpt weighted towards active compounds, which were near 3.9% of everything screened.

SMILES	TAAR1 ag	M1 ag	M1 antag	CHRM1 PAM	m5-HT2A agonist	TAAR1 antag
O=C(Nc1ccc(N2CCOCC2)c(Cl)c1)c1ccc(Br)o1	18	3	41*	-15	4	60*
Cc1ccc(-c2nc(CS(=O)CC(=O)NCc3ccccc3)c(C)o2)cc1 (stereo not drawn)	-3	5	-15	24*	6	-13
CN1CCC(OC(=O)c2ccccc2Cl)CC1	1	-13	48*	-33	-6	-2
O=C(Cc1ccc(S(=O)(=O)N2CCOCC2)s1)Nc1cc(C(F)(F)F)cc(C(F)(F)F)c1	6	7	5	10	-1	21
Cn1c(OCC2CCCO2)nc2cc(-c3ccccc3)sc2c1=O (stereo not drawn)	2	0	-4	-4	5	8
C[C@H]1[C@@H](c2ccccc2)Oc2c(Cl)cccc2S(=O)(=O)N1C	0	/	/	/	/	13
O=C(CCC(=O)Nc1ccc(Br)cc1)N/N=C/c1ccccc1O	38*	-1	-8	2	3	47
CCc1ccc(CN(C)C(=O)c2cc(COc3cccc4cnccc34)on2)cc1	2	-1	42	-12	-3	51*
CCCCn1c(CN2CCN(C)CC2)nc2ccccc21	0	-7	31*	-26	-9	0
COc1ccc([N+](=O)[O-])c(OC)c1C(=O)NC(=O)Nc1c(F)c(F)c(F)c(F)c1F	4	2	-11	18	7	-7
CC(=O)Nc1ccc(Oc2cncc(Cl)c2)nc1	5	-1	12	-4	-1	9
CC[N+](C)(C)CC/C=C1/c2ccccc2Sc2ccc(Cl)cc21	8	-6	100*	-24	-5	-5
CN(C)CCCNc1nc(N)c([N+](=O)[O-])c(NCc2ccccc2)n1	0	-10	52*	-22	-10	-5
COC(=O)[C@]12CCCCC=C1N(Cc1cccc3ccccc13)C(=O)[C@H](CC(=O)N1CCSCC1)C2	12	/	/	/	1	53*
C(=C\c1ccccc1)/CN1CCN(C(c2ccccc2)c2nnnn2Cc2ccccc2)CC1 (stereo not drawn)	0	-5	21	-24	-3	-8
CC(=O)Oc1ccccc1/C=C/c1ccc2ccccc2[n+]1C	4	-8	54*	-29	-1	-7
O=C(COc1ccccc1)NC1CCCCCCC1	0	-7	1	3	-2	-4
O=C(OCN1C(=O)c2ccccc2C1=O)c1cc(S(=O)(=O)N2CCOCC2)ccc1F	4	-1	3	2	1	-10
CC(C(=O)c1ccc(-c2ccccc2)cc1)[n+]1ccccc1 (stereo not drawn)	7	-5	-8	-8	-6	0
COc1ccc(OC)c(NC(=O)CS(=O)(=O)c2ccccc2)c1	18	-4	-12	6	9	6
O=C(C1CCN(S(=O)(=O)c2cccc3nsnc23)CC1)N1CC=C(c2ccccc2)CC1	13	0	14	-8	6	56*
CCOc1cc(OCC)cc(C(=O)N2CCC[C@@H]2C(=O)N2CCC[C@@H]2C(=O)NCc2cccc(OC)c2)c1	-1	/	/	/	/	-10
CSc1ccc(CN2CCC(CO)(Cc3ccc(Cl)cc3)CC2)cc1	31	-2	56*	-23	8	10
CCn1c(C)c(C(C)=O)c(NCc2ccccc2)nc1=S	1	-9	51*	-22	-7	7
O=c1cc(Nc2ccc3c(c2)OCCO3)[nH]c(=O)n1C1CCCCC1	10	10	3	1	-2	9
SMILES	TAAR1 ag	M1 ag	M1 antag	CHRM1 PAM	m5-HT2A agonist	TAAR1 antag
C=CCCC(=O)N1C[C@H]2CCN(C)[C@H]2C[C@H]1c1ccccc1Br	-1	/	/	/	/	-4
C=C(C)COc1ccc(-c2[nH]ncc2-c2ccc(OC)c(OC)c2)c(O)c1	2	-4	5	-3	-5	50*
C=CCn1c(CSCc2ccc(Cl)cc2Cl)nnc1SCC(=O)Nc1ccc(C(=O)O)cc1	2	-3	-7	4	-1	-6
CC1CCN(S(=O)(=O)c2ccc(Oc3ccc([N+](=O)[O-])cc3)cc2)CC1	1	-6	30*	-18	-2	9
CCN(CC)c1ccc(C2C(C(=O)OCCOC(C)C)=C(C)NC3=C2C(=O)CCC3)cc1 (stereo not drawn)	3	-6	90*	-23	-6	-4
O=C(Nc1ccc(OC(F)(F)F)cc1)Nc1cccc([N+](=O)[O-])c1	11	2	34	-14	-6	53*
CNC(=S)Nc1cc2oc3ccccc3c2cc1OC	2	-2	2	5	8	0
CS(=O)(=O)c1cccc(C(=O)N(CCc2ccccc2)Cc2cccs2)c1	38*	-6	-17	7	-5	-12
O=C(CCC(=O)Nc1ccccc1Cl)N/N=C/c1c[nH]c2ccccc12	2	-3	-5	5	22*	-3
CN1CCCN(C(=O)CC(c2ccccc2)c2ccccc2)CC1	3	-12	99*	-31	3	-6
OCC1(CCc2ccccc2)CCN(C/C=C/c2ccccc2)CC1	5	-8	25	-24	-10	-18
CCCCNCC#CCOc1cc(C)ccc1C(C)C	16	-5	27	-11	-1	23
COc1ccccc1/C=C/CN1CCCC(CO)(Cc2cccc(Cl)c2)C1 (stereo not drawn)	3	0	56*	-17	-8	-12
O=C(Nc1nc2c(s1)COc1ccccc1-2)c1cccs1	10	7	-11	0	-5	26
COc1ccc(CCn2c(N)cc(=O)[nH]c2=O)cc1OC	1	0	28*	-14	1	-4
CC(=O)Oc1ccc(/C=N/NC(=O)c2ccc(N(C)S(=O)(=O)c3ccccc3)cc2)cc1	12	2	-8	1	4	55*
Cc1noc(C)c1S(=O)(=O)NCc1ccc(CN(C)C)cc1	18	-9	2	1	-6	1
COc1ccccc1OCC(=O)NNc1c2ccccc2nc2ccccc12	6	-1	0	2	-4	35
Cc1cc(NC(=O)CCSc2nc(-c3ccco3)cc(C(F)(F)F)n2)no1	8	-5	-10	2	2	12
